This note sets out measurements from ChEMBL document CHEMBL1255453, “Affinity of ceftaroline and other beta-lactams for penicillin-binding proteins from Staphylococcus aureus and Streptococcus pneumoniae” (Antimicrob Agents Chemother, 2010).

As usually defined, the IC50 is the concentration needed to halve the response being measured. A low value points to greater potency.

Molecules are shown by their SMILES. Values after ≈ are worked out from the molar mass of the structure shown.

A short description of experiment [1]: Binding affinity to penicillin-resistant Streptococcus pneumoniae 2527 PBP1B by competitive binding assay. In short, it runs like this: (§1)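 Whole pneumococcal cells were grown to OD600 0.3 in Todd-Hewitt broth plus 0.5% yeast extract, then resuspended in 50 mM NaPO4, pH 7.0. Cells at 10^8 to 5 × 10^8 CFU/ml were exposed to β-lactam for 10 min at 37°C, alongside a reference without drug. They were then labeled with 10 μg/ml Bocillin FL for 15 min at 37°C. Proteins were resolved by SDS-PAGE and fluorescence read at 520 nm. IC50 was taken as 50% inhibition of Bocillin FL binding, from 2 experiments.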

In experiment [2] the target is Penicillin-binding protein 2x (Streptococcus pneumoniae serotype 4 (strain ATCC BAA-334 / TIGR4), UniProt P14677). As to the kind of experiment: Binding affinity to penicillin-resistant Streptococcus pneumoniae 2527 PBP2X by competitive binding assay. In short, it runs like this:
as §1

Experiment [3] deals with T1, Penicillin-binding protein 1A (Streptococcus pneumoniae serotype 4 (strain ATCC BAA-334 / TIGR4), UniProt Q04707).
T1 sequence (Q04707 whole entry): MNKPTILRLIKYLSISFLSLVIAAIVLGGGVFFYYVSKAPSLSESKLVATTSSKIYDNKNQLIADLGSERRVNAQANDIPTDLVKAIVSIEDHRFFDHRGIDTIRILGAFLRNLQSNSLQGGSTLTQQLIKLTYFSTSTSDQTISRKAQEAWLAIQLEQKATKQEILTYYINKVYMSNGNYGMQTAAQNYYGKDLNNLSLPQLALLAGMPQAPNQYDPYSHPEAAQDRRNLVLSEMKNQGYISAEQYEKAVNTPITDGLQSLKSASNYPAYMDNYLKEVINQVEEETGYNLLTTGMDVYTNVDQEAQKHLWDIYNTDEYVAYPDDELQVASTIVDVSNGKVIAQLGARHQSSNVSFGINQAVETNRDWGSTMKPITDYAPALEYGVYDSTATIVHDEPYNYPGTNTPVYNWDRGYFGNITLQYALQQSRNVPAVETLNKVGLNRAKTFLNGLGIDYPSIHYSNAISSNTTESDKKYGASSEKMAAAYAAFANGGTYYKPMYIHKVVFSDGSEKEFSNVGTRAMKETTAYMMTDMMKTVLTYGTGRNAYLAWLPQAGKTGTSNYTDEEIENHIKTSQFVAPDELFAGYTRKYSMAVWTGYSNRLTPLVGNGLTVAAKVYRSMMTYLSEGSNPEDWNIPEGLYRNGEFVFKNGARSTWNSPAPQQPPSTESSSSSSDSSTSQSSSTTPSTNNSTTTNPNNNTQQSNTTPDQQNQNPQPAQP
As to the kind of experiment: Binding affinity to penicillin-resistant Streptococcus pneumoniae 3413 PBP1A by competitive binding assay. In short, it runs like this:
as §1

Experiment [4] is described as follows: Binding affinity to against penicillin-susceptible Streptococcus pneumoniae 1076 PBP1B by competitive binding assay. In short, it runs like this: (§2)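 Whole pneumococcal cells grown to OD600 0.3 in Todd-Hewitt broth with 0.5% yeast extract, resuspended in 50 mM NaPO4 pH 7.0. Cells (10^8–5 × 10^8 CFU/ml) incubated with β-lactam 10 min at 37°C, then Bocillin FL 10 μg/ml, 15 min at 37°C. SDS-PAGE, 520 nm fluorescence; IC50 = 50% inhibition of Bocillin FL binding; 2 experiments.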

Experiment [5] can be described thus: Binding affinity to penicillin-resistant Streptococcus pneumoniae 24 PBP2A by competitive binding assay. In short, it runs like this:
as §2

Experiment [6] in a line: Binding affinity to penicillin-resistant Streptococcus pneumoniae 3413 PBP3 by competitive binding assay. In short, it runs like this:
as §1

Experiment [7] can be described thus: Binding affinity to penicillin-resistant Streptococcus pneumoniae 24 PBP3 by competitive binding assay. In short, it runs like this: as §1
The target in experiment [8] is T1, Penicillin-binding protein 1A. In words: Binding affinity to penicillin-resistant Streptococcus pneumoniae 2527 PBP1A by competitive binding assay. In short, it runs like this: as §1
Experiment [9] can be described thus: Binding affinity to against penicillin-susceptible Streptococcus pneumoniae 1076 PBP3 by competitive binding assay. In short, it runs like this:
as §2

In experiment [10] the target is T2, Penicillin-binding protein 2B (Streptococcus pneumoniae serotype 4 (strain ATCC BAA-334 / TIGR4), UniProt P0A3M5).
T2 sequence (P0A3M5 whole entry): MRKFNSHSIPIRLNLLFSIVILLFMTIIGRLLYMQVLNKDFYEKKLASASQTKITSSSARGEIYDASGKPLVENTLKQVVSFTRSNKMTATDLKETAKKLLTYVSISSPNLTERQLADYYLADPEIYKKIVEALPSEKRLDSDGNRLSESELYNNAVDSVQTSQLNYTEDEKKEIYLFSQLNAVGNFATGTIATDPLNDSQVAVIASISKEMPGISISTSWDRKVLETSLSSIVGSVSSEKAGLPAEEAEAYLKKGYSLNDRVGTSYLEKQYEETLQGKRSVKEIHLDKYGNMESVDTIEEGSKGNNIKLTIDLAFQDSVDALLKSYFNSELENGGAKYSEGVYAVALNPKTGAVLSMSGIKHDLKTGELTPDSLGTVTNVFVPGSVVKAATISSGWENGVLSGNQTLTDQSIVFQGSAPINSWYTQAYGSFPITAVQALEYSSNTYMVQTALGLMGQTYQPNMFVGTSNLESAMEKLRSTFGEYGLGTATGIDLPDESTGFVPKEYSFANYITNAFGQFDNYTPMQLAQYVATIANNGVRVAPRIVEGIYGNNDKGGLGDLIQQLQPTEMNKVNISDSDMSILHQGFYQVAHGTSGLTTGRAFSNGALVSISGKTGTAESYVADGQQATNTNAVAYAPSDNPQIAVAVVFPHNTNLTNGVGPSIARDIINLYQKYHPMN
In words: Binding affinity to penicillin-resistant Streptococcus pneumoniae 3413 PBP2B by competitive binding assay. In short, it runs like this: as §1

For experiment [11], the target named is T2, Penicillin-binding protein 2B. In words: Binding affinity to penicillin-resistant Streptococcus pneumoniae 24 PBP2B by competitive binding assay. In short, it runs like this:
as §1

A short description of experiment [12]: Binding affinity to penicillin-resistant Streptococcus pneumoniae 3413 PBP1B by competitive binding assay. In short, it runs like this:
as §1

A short description of experiment [13]: Binding affinity to penicillin-resistant Streptococcus pneumoniae 24 PBP1B by competitive binding assay. In short, it runs like this:
as §2

The nature of experiment [14]: Binding affinity to penicillin-resistant Streptococcus pneumoniae 2527 PBP2A by competitive binding assay. In short, it runs like this: as §1
In experiment [15] the target is T2, Penicillin-binding protein 2B. As to the kind of experiment: Binding affinity to penicillin-resistant Streptococcus pneumoniae 2527 PBP2B by competitive binding assay. In short, it runs like this:
as §1

The nature of experiment [16]: Binding affinity to against penicillin-susceptible Streptococcus pneumoniae 1076 PBP2A by competitive binding assay. In short, it runs like this:
as §2

Penicillin-binding protein 2x, sequence (P14677 whole entry, looked up): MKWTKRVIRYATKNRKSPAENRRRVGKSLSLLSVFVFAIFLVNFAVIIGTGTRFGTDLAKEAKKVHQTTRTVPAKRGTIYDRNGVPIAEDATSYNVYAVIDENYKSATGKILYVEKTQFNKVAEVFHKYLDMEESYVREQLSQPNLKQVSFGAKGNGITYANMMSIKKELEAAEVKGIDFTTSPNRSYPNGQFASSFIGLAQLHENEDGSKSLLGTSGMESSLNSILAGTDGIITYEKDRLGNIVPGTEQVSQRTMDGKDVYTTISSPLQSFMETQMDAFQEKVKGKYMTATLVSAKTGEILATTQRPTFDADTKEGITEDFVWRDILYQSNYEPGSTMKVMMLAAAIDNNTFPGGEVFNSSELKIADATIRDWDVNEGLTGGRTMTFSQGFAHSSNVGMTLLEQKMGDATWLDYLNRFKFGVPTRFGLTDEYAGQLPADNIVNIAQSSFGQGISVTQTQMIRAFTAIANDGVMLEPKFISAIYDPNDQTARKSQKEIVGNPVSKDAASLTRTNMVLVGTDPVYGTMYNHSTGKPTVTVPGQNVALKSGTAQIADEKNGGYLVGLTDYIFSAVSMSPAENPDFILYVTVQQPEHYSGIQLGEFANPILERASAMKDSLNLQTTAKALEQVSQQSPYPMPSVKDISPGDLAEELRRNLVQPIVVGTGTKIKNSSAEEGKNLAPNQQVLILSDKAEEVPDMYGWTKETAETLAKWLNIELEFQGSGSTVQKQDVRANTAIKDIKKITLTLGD

Turning to `CO/N=C(\C(=O)N[C@@H]1C(=O)N2C(C(=O)O)=C(COC(C)=O)CS[C@H]12)c1csc(N)n1` [CEFOTAXIME], the half-inhibitory concentration (IC50) was 0.25 µg/mL (≈ 0.549 µM) in [1]; 0.22 µM in experiment [2]; 0.549 µM in [3]; 0.25 µg/mL (≈ 0.549 µM) in experiment [4]; 0.5 µg/mL (≈ 1.1 µM) in experiment [5]; 0.1 µg/mL (≈ 0.22 µM) in [6]. Moreover, the IC50 in experiment [7] is 0.1 µg/mL (≈ 0.22 µM); in experiment [8] it was 0.549 µM; in [9], 0.1 µg/mL (≈ 0.22 µM); in experiment [10], 35.1 µM; in experiment [11] it was 35.1 µM; in [12], 4 µg/mL (≈ 8.78 µM). For the same compound, the IC50 was 8 µg/mL (≈ 17.6 µM) in experiment [13], 0.25 µg/mL (≈ 0.549 µM) in [14], 8.78 µM in experiment [15] and 0.25 µg/mL (≈ 0.549 µM) in experiment [16].

For the compound `CO/N=C(\C(=O)N[C@@H]1C(=O)N2C(C(=O)O)=C(CSc3nc(=O)c(O)nn3C)CS[C@H]12)c1csc(N)n1` [CEFTRIAXONE], the half-inhibitory concentration (IC50) in experiment [1] was 0.125 µg/mL (≈ 0.225 µM); in experiment [2], 0.18 µM; in experiment [3], 0.451 µM; in experiment [4] it was 0.1 µg/mL (≈ 0.18 µM); in experiment [5] it was 1 µg/mL (≈ 1.8 µM); in experiment [6], 0.25 µg/mL (≈ 0.451 µM). The IC50 is 0.25 µg/mL (≈ 0.451 µM) in experiment [7]; 0.451 µM in experiment [8]; 0.1 µg/mL (≈ 0.18 µM) in experiment [9]; 28.9 µM in experiment [10]; 28.9 µM in [11]; 4 µg/mL (≈ 7.21 µM) in experiment [12]. For the same compound, the IC50 in experiment [13] was 1 µg/mL (≈ 1.8 µM); in [14], 0.25 µg/mL (≈ 0.451 µM); in experiment [15] it was 7.21 µM; in experiment [16] it was 0.25 µg/mL (≈ 0.451 µM).
